# From ChEMBL document CHEMBL1156079, “Imidazoquines as antimalarial and antipneumocystis agents” (J Med Chem, 2009)
# How the values were obtained:
# [1] = Solubility in water; format: physicochemical
# Plasmodium berghei [2] = test: (§1) Antiplasmodial activity against Plasmodium berghei ANKA infected in BALB/c mice (Mus musculus) assessed as parasite-transmission to Anopheles stephensi after feeding on infected mice (Mus musculus) at 50 umol/kg, intraperitoneally administered 4 days after infection measured 10 days after 2 hrs of mosquito feeding by transmission-blocking activity assay relative to control; format: functional
# Summary of the method: (§2)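 Balb/C mice infected with P. berghei ANKA; after 4 days, once gametocytes were seen on Giemsa blood films, groups of six got one intraperitoneal dose (10 or 50 μmol/kg; PBS controls). At 2 h, anesthetized mice fed ca. 50 glucose-starved female An. stephensi for 2 h. Ten days later, 10 mosquitoes per cage dissected; midgut oocysts counted, giving % infected mosquitoes and mean oocysts per mosquito.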
# Plasmodium falciparum = test: Antiplasmodial activity against chloroquine-resistant blood stage Plasmodium falciparum W2 after 48 hrs by FACS analysis; format: functional, organism-based; conditions: W2, 48 h
# [3] = Chemical stability by HPLC analysis; format: physicochemical
# Homo sapiens = species on record: Homo sapiens; test: Half life in human plasma by HPLC analysis
# Pneumocystis carinii [4] = test: Antipneumocystis activity against Pneumocystis carinii assessed as reduction in parasite ATP content after 72 hrs by luciferin-luciferase assay; format: functional, organism-based
# Summary of the method: (§3)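 P. carinii from immunosuppressed, intratracheally inoculated Long Evans and Brown Norway rats, 10⁸ nuclei/ml in supplemented RPMI 1640 with 20% calf serum, pH 7.5–8.0, 380 mOsm. Compounds added in DMSO (final <0.2% v/v). Incubated at 35 °C, 10% CO₂, with daily medium change; sampled at 24, 48 and 72 h. ATP measured by luciferin-luciferase as % of untreated control; triplicate wells across isolation batches, three readings each.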
# Pneumocystis carinii [5] = test: Antipneumocystis activity against Pneumocystis carinii assessed as reduction in parasite ATP content after 24 to 72 hrs by luciferin-luciferase assay; format: functional, organism-based; summary of the method: as §3
# Plasmodium berghei [6] = test: Antiplasmodial activity against liver-stage GFP expressing Plasmodium berghei sporozoites infected in human HuH7 cells assessed as inhibition of parasite schizonts development after 48 hrs by FACS analysis; format: functional, organism-based; conditions: for Activity: Huh-7; for IC50: Huh-7, Liver
# Pneumocystis carinii [7] = test: Antipneumocystis activity against Pneumocystis carinii assessed as reduction in parasite ATP content at < 0.2% v/v by luciferin-luciferase assay; format: functional, organism-based; conditions: TDE = time-dependent effect
# Plasmodium berghei [8] = test: as §1, with “10” for “50”; format: functional; summary of the method: as §2
# A549 = test: Cytotoxicity against human A549 cells after 72 hrs; format: cell-based; conditions: A549, 72 h
# [9] = Octanol/water partition coefficient, log P of the compound; format: physicochemical
# Pneumocystis carinii [10] = test: Antipneumocystis activity against Pneumocystis carinii assessed as reduction in parasite ATP content after 48 hrs by luciferin-luciferase assay; format: functional, organism-based; summary of the method: as §3
# Pneumocystis carinii [11] = test: Antipneumocystis activity against Pneumocystis carinii assessed as reduction in parasite ATP content after 24 hrs by luciferin-luciferase assay; format: functional, organism-based; summary of the method: as §3
# [12] = Selectivity index, ratio of cytotoxicity against human A549 cells to IC50 for chloroquine-resistant blood-stage Plasmodium falciparum W2; format: toxicity, cell-based; conditions: read-out: Selectivity Index
Compound,solubility ([1]; water) [µg/mL],Activity (Plasmodium berghei [2]) [%],IC50 (Plasmodium falciparum) [µM],Stability [3],half-life (Homo sapiens) [days],IC50 (Pneumocystis carinii [4]) [µM],Activity (Pneumocystis carinii [5]),Activity (Plasmodium berghei [6]),IC50 (Plasmodium berghei [6]) [µM],Activity (Pneumocystis carinii [7]),Activity (Plasmodium berghei [8]) [%],IC50 (A549) [µM],logP [9],IC50 (Pneumocystis carinii [10]) [µM],IC50 (Pneumocystis carinii [11]) [µM],selectivity ratio [12],solubility ([1]; buffer) [µg/mL]
CC[C@H](C)[C@@H](N)C(=O)N1CC(=O)N(CCCC(C)Nc2cc(OC)cc3cccnc23)C1(C)C (stereo partly specified),29.7,62.2,8.7,Stable,> 3,9.8,Dose-dependent effect,Dose-dependent effect,13,tde,83.3,14.9,3.4,16,27.5,,
COc1cc(NC(C)CCCN2C(=O)CN(C(C)=O)C2(C)C)c2ncccc2c1 (stereo unspecified),,,> 10,,,36.7,,,,,,> 100,,102,≥ 50,,
COc1cc(NC(C)CCCN2C(=O)CN(C(=O)CN)C2(C)C)c2ncccc2c1 (stereo unspecified),150,40.5,6.7,Stable,> 3,28.1,Dose-dependent effect,Dose-dependent effect,22,tde,42.5,> 100,2.19,37.5,43.8,,
COc1cc(NC(C)CCCN2C(=O)[C@@H](C)N(C(=O)CN)C2(C)C)c2ncccc2c1 (stereo partly specified),110,37.5,5.5,Stable,> 3,52.2,Dose-dependent effect,Dose-dependent effect,21,tde,62,> 100,2.57,75.4,≥ 50,,
COc1cc(NC(C)CCCN2C(=O)[C@@H](C)NC2(C)C)c2ncccc2c1 (stereo partly specified),29.8,,,,> 3,,,,,,,,3.25,,,,
COc1cc(NC(C)CCCN2C(=O)CN(C(=O)[C@H](N)CC(C)C)C2(C)C)c2ncccc2c1 (stereo partly specified),26.6,,6.3,Stable,> 3,10.9,Dose-dependent effect,Dose-dependent effect,24,tde,,21.2,3.36,17.9,31.1,3.5,
COc1cc(NC(C)CCCN)c2ncccc2c1 (stereo unspecified) [PRIMAQUINE],,2.9,,,,3.5,Dose-dependent effect,,,tde,40,> 100,2.76,8.5,18.1,,56.4
COc1cc(NC(C)CCCN2C(=O)CNC2(C)C)c2ncccc2c1 (stereo unspecified),40.5,,,,,,,,,,,,3.07,,,,
COc1cc(NC(C)CCCN2C(=O)CN(C(=O)[C@H](N)C(C)C)C2(C)C)c2ncccc2c1 (stereo partly specified),46.5,,7.9,Stable,> 3,13.6,Dose-dependent effect,Dose-dependent effect,17,tde,,5.5,2.93,20.2,54.3,,
COc1cc(NC(C)CCCN2C(=O)CN(C(=O)[C@H](N)CCSC)C2(C)C)c2ncccc2c1 (stereo partly specified),11.7,26.4,12.5,Stable,> 3,7,Dose-dependent effect,Dose-dependent effect,31,tde,47.1,7.9,2.94,13.1,23.8,,
COc1cc(NC(C)CCCN2C(=O)CN(C(=O)[C@@H](C)N)C2(C)C)c2ncccc2c1 (stereo partly specified),120,40.1,,Stable,> 3,8.4,Dose-dependent effect,Dose-dependent effect,10,tde,67.9,7.8,2.49,18.7,39.6,,
COc1cc(N(C(C)=O)C(C)CCCN2C(=O)CN(C(C)=O)C2(C)C)c2ncccc2c1 (stereo unspecified),,,> 10,,,≥ 50,,,,,,> 100,,≥ 50,≥ 50,,
COc1cc(NC(C)CCCN2C(=O)CN(C(=O)[C@H](N)Cc3ccccc3)C2(C)C)c2ncccc2c1 (stereo partly specified),5.4,40,9.9,Stable,> 3,10.1,Dose-dependent effect,Dose-dependent effect,21,tde,43.8,9.1,3.6,18.5,24,,
